IC50, Accumulated counts and ED50 data for four molecules are collected here from ChEMBL document CHEMBL1123557, “N-substituted 1,2,3,4,4a,5,6,10b-octahydrobenzo[f]quinolines and 3-phenylpiperidines: effects on central dopamine and sigma receptors” (J Med Chem, 1987).

Usually IC50 stands for the concentration at which inhibition is half-maximal. Low values mean higher potency, high ones lower potency.

The target of one experiment is D(2) dopamine receptor (Rattus norvegicus, UniProt P61169). Briefly: Binding affinity against Dopamine receptor D2 using [3H]spiperone as radioligand. In outline:
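Rat striatal membranes (male Sprague-Dawley, 150–250 g), washed three times in 50 mM Tris-HCl pH 7.7. 0.2–0.4 nM [3H]spiperone with 100 mM NaCl and 3 mM MgCl2, about 2 mg tissue, 15 min at 37 °C. Nonspecific binding defined with 1 μM haloperidol. Bound ligand collected by filtration onto PEI-treated glass fiber filters and counted by scintillation. Competition curves fitted iteratively.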

Experiment [1] concerns Rattus norvegicus. Briefly: post-synaptic dopaminergic effect was assessed by the increase in locomotor activity at 30 min time interval by 3.3 umol/kg dosage administration. It is filed as functional. In outline:
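Test substance dissolved in saline immediately before use, occasionally with a few drops of glacial acetic acid and/or moderate heating; dosing solutions at neutral pH. Locomotor activity is the behavioral read-out of postsynaptic dopamine receptor stimulation.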

Experiment [2] has as its target Sigma non-opioid intracellular receptor 1 (Rattus norvegicus, UniProt Q9R0C9). Briefly: In vitro for binding affinity against sigma receptor using [3H](+)-3-PPP as radioligand. In outline:
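Whole rat brain membranes (male Sprague-Dawley) in 50 mM Tris-HCl pH 8.0. Nonspecific binding defined with 1 μM haloperidol. Rapid filtration onto PEI-treated glass fiber filters, scintillation counting. IC50 from iterative curve fitting.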

Experiment [3] relates to Rattus norvegicus. Kind of experiment: post-synaptic dopaminergic effect was assessed by the increase in locomotor activity at 30 min time interval by 133 umol/kg dosage administration. In kind it is functional.
Experiment [4] concerns Rattus norvegicus. Kind of experiment: post-synaptic dopaminergic effect was assessed by the increase in locomotor activity at 30 min time interval by 7 umol/kg dosage administration. In kind it is functional.
Experiment [5] is filed under the species Rattus norvegicus. Briefly: Effective dose required for DOPA accumulation (presynaptic dopaminergic effect) in rat; I is inactive. It is filed as functional, organism-based. In outline: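 Male Sprague-Dawley rats (200–300 g); drug in saline given sc. DOPA measured by HPLC with electrochemical detection in each brain area. Dose-response curves used four to six dose levels per substance and area.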

In experiment [6] the test system is Rattus norvegicus. Kind of experiment: post-synaptic dopaminergic effect was assessed by the increase in locomotor activity at 30 min time interval by 200 umol/kg dosage administration. In kind it is functional.

Molecules are shown by their SMILES. Active and inactive are the calls of the source. No cut-off for these calls is given here.

Sequence of Sigma non-opioid intracellular receptor 1 (Q9R0C9 whole entry): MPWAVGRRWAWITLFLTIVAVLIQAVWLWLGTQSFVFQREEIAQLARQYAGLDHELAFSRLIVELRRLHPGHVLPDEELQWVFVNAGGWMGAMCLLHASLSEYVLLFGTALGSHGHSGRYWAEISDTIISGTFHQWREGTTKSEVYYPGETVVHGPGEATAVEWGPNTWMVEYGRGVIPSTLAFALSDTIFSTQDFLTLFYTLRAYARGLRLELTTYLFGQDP
Sequence of D(2) dopamine receptor (P61169 whole entry): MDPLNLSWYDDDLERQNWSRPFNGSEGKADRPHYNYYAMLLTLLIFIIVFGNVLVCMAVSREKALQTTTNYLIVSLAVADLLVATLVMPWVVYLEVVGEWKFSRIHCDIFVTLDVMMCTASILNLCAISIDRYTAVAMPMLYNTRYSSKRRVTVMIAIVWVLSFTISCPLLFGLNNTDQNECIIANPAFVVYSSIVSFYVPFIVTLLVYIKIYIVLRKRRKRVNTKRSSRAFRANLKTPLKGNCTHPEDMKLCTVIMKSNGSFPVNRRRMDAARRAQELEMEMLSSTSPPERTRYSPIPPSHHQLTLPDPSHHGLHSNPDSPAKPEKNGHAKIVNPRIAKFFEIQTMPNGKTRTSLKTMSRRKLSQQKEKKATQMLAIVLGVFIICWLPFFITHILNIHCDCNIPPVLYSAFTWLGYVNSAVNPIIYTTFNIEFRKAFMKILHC

As for `CC(C)N1CCC[C@@H](c2cccc(O)c2)C1`, the IC50 at D(2) dopamine receptor was found to be 355 nM; in experiment [2] it was 208 nM. Further, the Accumulated counts with Rattus norvegicus [1] is given as 38.
In the case of `CN1CCC[C@H](c2cccc(O)c2)C1`, the IC50 on D(2) dopamine receptor was 4120 nM; in experiment [2], 373 nM. For the same molecule, the Accumulated counts in the experiment on Rattus norvegicus [3] is on record as 88.
On to `Oc1cccc([C@@H]2CCCN(CCc3ccccc3)C2)c1`, for which the results for the IC50 (on D(2) dopamine receptor; in experiment [2]) were 44 nM and 16 nM, respectively. For the same molecule, the Accumulated counts in the experiment on Rattus norvegicus [4] worked out at 71.
Regarding `Oc1cccc([C@@H]2CCCNC2)c1`, the IC50 at D(2) dopamine receptor worked out at 1750 nM; in experiment [2], 15600 nM. Besides, the ED50 result in the experiment filed under Rattus norvegicus [5] was “inactive”. This molecule also showed an Accumulated counts with Rattus norvegicus [6] of 4.
